Reference: ChEMBL document CHEMBL1142540, “Novel piperidinylpyrimidine derivatives as inhibitors of HIV-1 LTR activation” (Bioorg Med Chem, 2008)

Columns and labels:
[1] = Inhibition of HIV1 LTR-driven CAT gene expression in PMA-stimulated human JURKAT cells; assay type: cell-based; settings: Human immunodeficiency virus 1, Jurkat
Procedure, shortened: (§1)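 Jurkat cells electroporated (140 V) with HIV-1 LTR-CAT plasmid p469 using DEAE-dextran and cultured 20 h. Cells then stimulated with PMA 10 ng/ml in presence of compound for 24 h at 37 °C, lysed by freeze-thaw.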

Jurkat [2] = assay: Inhibition of HIV1 LTR-driven CAT gene expression in PMA-stimulated human JURKAT cells at 5 uM; assay type: cell-based; settings: Human immunodeficiency virus 1; procedure, shortened: as §1
[3] = tested on: Peritoneal macrophage cell; assay: Inhibition of LPS-stimulated TNFalpha production in BALB/c mouse peritoneal macrophages by ELISA; assay type: functional, cell-based
Procedure, shortened: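 Thioglycolate-elicited peritoneal macrophages from 5-week-old female BALB/c mice, adherent cells at 2×10^5/well in MEM with 10% FBS. LPS 10 ug/ml final, added together with compound (DMSO below 0.1%), 20 h. Supernatant TNF-α measured by sandwich ELISA against recombinant mouse TNF-α standard curve, absorbance at 450 nm.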

Jurkat [4] = assay: Cytotoxicity against human JURKAT cells; assay type: cell-based
Procedure, shortened: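 Cell number of treated Jurkat cells counted by Coulter counter to assess inhibition of proliferation.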

PBMC = assay: Inhibition of LPS-stimulated TNFalpha production in human PBMC; assay type: functional, cell-based
Procedure, shortened: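 Human PBMC from healthy donors isolated by Ficoll-Paque, seeded at 1×10^5 cells/well in RPMI 1640 with 10% heat-inactivated FBS and L-glutamine. Stimulated with LPS 0.1 ug/ml final, compound added at the same time (DMSO below 0.1%), 20 h; supernatants collected for TNF-α.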

[5] = Inhibition of HIV1 LTR-driven CAT gene expression in Tat-stimulated human JURKAT cells; assay type: cell-based; settings: Human immunodeficiency virus 1, Jurkat
Procedure, shortened: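 Jurkat cells co-electroporated (140 V) with LTR-CAT p469 plus pSV-Tat using DEAE-dextran, cultured 20 h, then treated with compound alone (no PMA) for 24 h at 37 °C.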

SMILES: COc1ccc(Cc2cc(C3CCN(C(=O)c4ccc(OC)c(OC)c4)CC3)nc(N)n2)cc1
- IC50 [1]: > 5000 nM
- inhibition (Jurkat [2]): 14%
- IC50 [3]: 900 nM
- Activity (Jurkat [4]): Non-toxic

SMILES: COc1ccc(Cc2cc(C3CCN(C(=O)c4ccc(Cl)cc4)CC3)nc(N)n2)cc1
- IC50 [1]: > 5000 nM
- inhibition (Jurkat [2]): 21%
- IC50 [3]: 600 nM
- Activity (Jurkat [4]): Non-toxic

SMILES: COc1ccc(Cc2cc(C3CCN(C(=O)c4ccc5c(c4)OCO5)CC3)nc(=O)[nH]2)cc1
- IC50 [1]: > 5000 nM
- Activity (Jurkat [4]): Non-toxic

SMILES: COc1ccc(Cc2cc(C3CCN(C(=O)Cc4ccc5c(c4)OCO5)CC3)nc(N)n2)cc1
- IC50 [1]: > 5000 nM
- inhibition (Jurkat [2]): 16%
- Activity (Jurkat [4]): Non-toxic

SMILES: COc1ccc(Cc2cc(C3CCN(C(=O)c4ccc5c(c4)OCO5)CC3)ncn2)cc1
- IC50 [1]: 500 nM
- Activity (Jurkat [4]): Non-toxic

SMILES: COc1ccc(Cc2cc(C3CCN(C(=O)c4ccc5ocnc5c4)CC3)nc(N)n2)cc1
- IC50 [1]: > 5000 nM
- inhibition (Jurkat [2]): -7%
- Activity (Jurkat [4]): Non-toxic

SMILES: COc1ccc(Cc2cc(C3CCN(C(=O)c4ccc5nsnc5c4)CC3)nc(N)n2)cc1
- IC50 [1]: > 5000 nM
- inhibition (Jurkat [2]): 4%
- Activity (Jurkat [4]): Non-toxic

SMILES: COc1cccc(Cc2cc(C3CCN(C(=O)c4ccc5c(c4)OCO5)CC3)nc(N)n2)c1
- IC50 [1]: 300 nM
- IC50 (PBMC): 2700 nM
- Activity (Jurkat [4]): Non-toxic

SMILES: C[S+]([O-])c1ccc(Cc2cc(C3CCN(C(=O)c4ccc5c(c4)OCO5)CC3)nc(N)n2)cc1 (centres undefined)
- IC50 [1]: > 5000 nM
- inhibition (Jurkat [2]): 27%
- Activity (Jurkat [4]): Non-toxic

SMILES: COc1ccc(Cc2cc(C3CCN(C(=O)Cc4ccc(OC)c(OC)c4)CC3)nc(N)n2)cc1
- IC50 [1]: > 5000 nM
- inhibition (Jurkat [2]): 7%
- Activity (Jurkat [4]): Non-toxic

SMILES: Nc1nc(Cc2ccc(Br)cc2)cc(C2CCN(C(=O)c3ccc4c(c3)OCO4)CC2)n1
- IC50 [1]: 700 nM
- Activity (Jurkat [4]): Non-toxic

SMILES: COc1ccc(-c2c(C)nc(N)nc2C2CCN(C(=O)c3ccc4c(c3)OCO4)CC2)cc1
- IC50 [1]: > 5000 nM
- inhibition (Jurkat [2]): 31%
- Activity (Jurkat [4]): Non-toxic

SMILES: COc1ccc(Cc2cc(C3CCN(C(=O)c4ccc(Cl)c(Cl)c4)CC3)nc(N)n2)cc1
- IC50 [1]: > 5000 nM
- inhibition (Jurkat [2]): 17%
- IC50 [3]: 700 nM
- Activity (Jurkat [4]): Non-toxic

SMILES: COc1ccc(Cc2cc(C3CCN(C(=O)c4ccc5occc5c4)CC3)nc(N)n2)cc1
- IC50 [1]: > 5000 nM
- inhibition (Jurkat [2]): 4%
- Activity (Jurkat [4]): Non-toxic

SMILES: Nc1nc(Cc2ccc(OCc3ccccc3)cc2)cc(C2CCN(C(=O)c3ccc4c(c3)OCO4)CC2)n1
- IC50 [1]: 1200 nM
- IC50 [5]: 2100 nM
- Activity (Jurkat [4]): Non-toxic

SMILES: COc1ccc(Cc2cc(C3CCN(C(=O)c4ccc5c(c4)OCO5)CC3)nc(Cl)n2)cc1
- IC50 [1]: 700 nM
- Activity (Jurkat [4]): Non-toxic

SMILES: COc1ccc(Cc2cc(C3CCN(C(=O)c4ccc5c(c4)CCO5)CC3)nc(N)n2)cc1
- IC50 [1]: > 5000 nM
- inhibition (Jurkat [2]): -8%
- Activity (Jurkat [4]): Non-toxic

SMILES: COc1ccc(Cc2cc(C3CCN(C(=O)c4ccccc4)CC3)nc(N)n2)cc1
- IC50 [1]: > 5000 nM
- inhibition (Jurkat [2]): 19%
- Activity (Jurkat [4]): Non-toxic

SMILES: Nc1nc(Cc2ccc(Cl)cc2)cc(C2CCN(C(=O)c3ccc4c(c3)OCO4)CC2)n1
- IC50 [1]: 1300 nM
- IC50 [5]: 7100 nM
- IC50 (PBMC): 13000 nM
- Activity (Jurkat [4]): Non-toxic

SMILES: CCCCCCCC(=O)N1CCC(c2cc(Cc3ccc(OC)cc3)nc(N)n2)CC1
- IC50 [1]: > 5000 nM
- inhibition (Jurkat [2]): 19%
- Activity (Jurkat [4]): Non-toxic

SMILES: Nc1nc(Cc2ccccc2)cc(C2CCN(C(=O)c3ccc4c(c3)OCO4)CC2)n1
- IC50 [1]: 800 nM
- IC50 (PBMC): 3200 nM
- Activity (Jurkat [4]): Non-toxic

SMILES: COc1ccc(Cc2cc(C3CCN(C(=O)c4ccc(OC)cc4)CC3)nc(N)n2)cc1
- IC50 [1]: > 5000 nM
- inhibition (Jurkat [2]): -5%
- IC50 [3]: 500 nM
- Activity (Jurkat [4]): Non-toxic

SMILES: COc1ccc(Cc2cc(C3CCN(C(=O)c4ccc([N+](=O)[O-])cc4)CC3)nc(N)n2)cc1
- IC50 [1]: > 5000 nM
- inhibition (Jurkat [2]): 23%
- IC50 [3]: 700 nM
- Activity (Jurkat [4]): Non-toxic

SMILES: COc1ccc(Cc2cc(C3CCN(C(=O)c4ccc5c(c4)OCO5)CC3)n[nH]2)cc1
- IC50 [1]: > 5000 nM
- inhibition (Jurkat [2]): 35%
- Activity (Jurkat [4]): Non-toxic

SMILES: Nc1nc(Cc2ccc(O)cc2)cc(C2CCN(C(=O)c3ccc4c(c3)OCO4)CC2)n1
- IC50 [1]: > 5000 nM
- inhibition (Jurkat [2]): 36%
- Activity (Jurkat [4]): Non-toxic

SMILES: CS(=O)(=O)c1ccc(Cc2cc(C3CCN(C(=O)c4ccc5c(c4)OCO5)CC3)nc(N)n2)cc1
- IC50 [1]: > 5000 nM
- inhibition (Jurkat [2]): 37%
- Activity (Jurkat [4]): Non-toxic

SMILES: COc1ccc(Cc2cc(C3CCN(C(=O)c4ccc5ncoc5c4)CC3)nc(N)n2)cc1
- IC50 [1]: > 5000 nM
- inhibition (Jurkat [2]): -8%
- Activity (Jurkat [4]): Non-toxic

SMILES: COc1ccc(Cc2cc(C3CCN(C(=O)c4ccc5ccoc5c4)CC3)nc(N)n2)cc1
- IC50 [1]: > 5000 nM
- inhibition (Jurkat [2]): 2%
- Activity (Jurkat [4]): Non-toxic

SMILES: Nc1nc(-c2ccc(Cl)cc2)cc(C2CCN(C(=O)c3ccc4c(c3)OCO4)CC2)n1
- IC50 [1]: > 5000 nM
- inhibition (Jurkat [2]): 42%
- Activity (Jurkat [4]): Non-toxic

SMILES: COc1ccc(Cc2cc(C3CCN(C(C)=O)CC3)nc(N)n2)cc1
- IC50 [1]: > 5000 nM
- inhibition (Jurkat [2]): 0%
- Activity (Jurkat [4]): Non-toxic

SMILES: Nc1nc(CCc2ccccc2)cc(C2CCN(C(=O)c3ccc4c(c3)OCO4)CC2)n1
- IC50 [1]: 2100 nM
- Activity (Jurkat [4]): Non-toxic

SMILES: COc1ccc(Cc2cc(C3CCN(C(=O)c4cccc5c4OCO5)CC3)nc(N)n2)cc1
- IC50 [1]: > 5000 nM
- inhibition (Jurkat [2]): 13%
- Activity (Jurkat [4]): Non-toxic

SMILES: COc1ccc(Cc2cc(C3CCN(C(=O)c4ccc5c(c4)OCCO5)CC3)nc(N)n2)cc1
- IC50 [1]: > 5000 nM
- inhibition (Jurkat [2]): 7%
- Activity (Jurkat [4]): Non-toxic

SMILES: COc1ccc(Cc2cc(C3CCN(C(=O)c4ccc5c(c4)OCO5)CC3)nc(N)n2)cc1OC
- IC50 [1]: 600 nM
- IC50 (PBMC): 3200 nM
- Activity (Jurkat [4]): Non-toxic

SMILES: COc1ccc(Cc2cc(C3CCN(C(=O)c4ccc5c(c4)OCO5)CC3)nc(N)n2)cc1
- IC50 [1]: 600 nM
- inhibition (Jurkat [2]): 86%
- IC50 [3]: 600 nM
- IC50 [5]: 4000 nM
- IC50 (PBMC): 1900 nM
- Activity (Jurkat [4]): Non-toxic

SMILES: COc1ccc(Cc2cc(C3CCN(C(=O)c4ccc5[nH]ccc5c4)CC3)nc(N)n2)cc1
- IC50 [1]: > 5000 nM
- inhibition (Jurkat [2]): 1%
- Activity (Jurkat [4]): Non-toxic

SMILES: Nc1nc(Cc2ccc3c(c2)OCO3)cc(C2CCN(C(=O)c3ccc4c(c3)OCO4)CC2)n1
- IC50 [1]: 700 nM
- IC50 (PBMC): 3300 nM
- Activity (Jurkat [4]): Non-toxic

SMILES: Cc1cc(C2CCN(C(=O)c3ccc4c(c3)OCO4)CC2)nc(N)n1
- IC50 [1]: > 5000 nM
- inhibition (Jurkat [2]): 10%
- Activity (Jurkat [4]): Non-toxic

SMILES: COc1ccc(Cc2cc(C3CCN(Cc4ccc5c(c4)OCO5)CC3)nc(N)n2)cc1
- IC50 [1]: > 5000 nM
- inhibition (Jurkat [2]): -2%
- Activity (Jurkat [4]): Non-toxic

SMILES: Nc1nc(-c2ccccc2)cc(C2CCN(C(=O)c3ccc4c(c3)OCO4)CC2)n1
- IC50 [1]: > 5000 nM
- inhibition (Jurkat [2]): 47%
- Activity (Jurkat [4]): Non-toxic

SMILES: COc1ccc(-c2cc(C3CCN(C(=O)c4ccc5c(c4)OCO5)CC3)nc(N)n2)cc1
- IC50 [1]: 1900 nM
- Activity (Jurkat [4]): Non-toxic

SMILES: COc1ccc(Cc2cc(C3CCN(C(=O)c4ccc5c(c4)OCO5)CC3)on2)cc1
- IC50 [1]: > 5000 nM
- inhibition (Jurkat [2]): 35%
- Activity (Jurkat [4]): Non-toxic

SMILES: Nc1nc(C2CCN(C(=O)c3ccc4c(c3)OCO4)CC2)c2ccccc2n1
- IC50 [1]: 2600 nM
- Activity (Jurkat [4]): Non-toxic

SMILES: COc1ccc(Cc2cc(C3CCN(C(=O)c4ccc5c(c4)OCO5)CC3)no2)cc1
- IC50 [1]: > 5000 nM
- inhibition (Jurkat [2]): 36%
- Activity (Jurkat [4]): Non-toxic
